Assay results reported in ChEMBL document CHEMBL4145581, “Piperidine Alkaloids with Diverse Skeletons from Anacyclus pyrethrum” (J Nat Prod, 2018).

molecular target: T1, Menin (Homo sapiens) (UniProt O00255); test: Inhibition of FITC-labelled MLL1 binding to menin (unknown origin) at 20 uM after 120 mins by fluorescence polarization method relative to control
T1 sequence (whole entry): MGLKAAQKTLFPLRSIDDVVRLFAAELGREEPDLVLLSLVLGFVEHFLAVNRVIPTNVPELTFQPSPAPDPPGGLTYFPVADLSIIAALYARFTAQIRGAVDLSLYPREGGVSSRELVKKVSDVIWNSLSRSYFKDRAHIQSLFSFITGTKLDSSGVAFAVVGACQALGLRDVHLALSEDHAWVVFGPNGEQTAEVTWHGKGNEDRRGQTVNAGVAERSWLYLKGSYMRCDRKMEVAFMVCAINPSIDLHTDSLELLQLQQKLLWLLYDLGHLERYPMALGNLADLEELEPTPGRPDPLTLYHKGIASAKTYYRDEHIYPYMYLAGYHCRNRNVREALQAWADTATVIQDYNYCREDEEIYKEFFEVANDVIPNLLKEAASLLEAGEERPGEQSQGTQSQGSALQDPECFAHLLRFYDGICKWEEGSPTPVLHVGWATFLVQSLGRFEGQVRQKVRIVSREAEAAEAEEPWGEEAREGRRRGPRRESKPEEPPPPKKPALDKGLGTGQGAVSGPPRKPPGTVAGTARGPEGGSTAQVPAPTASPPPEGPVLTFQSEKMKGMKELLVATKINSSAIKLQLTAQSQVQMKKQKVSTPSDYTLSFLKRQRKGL
How it was run: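 Menin–MLL1 protein–protein interaction inhibition assay with fluorescence polarization read-out on a plate reader. MI-2-2 served as the positive control.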

inhibition, < 50%:
CC1=C2NC(C)(C)CC2=NC(C)(C)C1=O
CC(=O)NC(C)(C)CC1=C[C@@]2(C)C(=O)C(C)(C)NC(C)=C2C1=O
CC1(C)CC(C2OC2(C)C)=CC(=O)N1 (stereo not drawn)
CC1=C2C3=C(C)C(=O)C(C)(C)N=C3C[C@@]2(C)CC(C)(C)N1
CC1=CC(=O)NC(C)(C)C1
CC(=O)NC(C)(C)[C@H]1C(=O)C2=CC(C)(C)NC(C)=C2C(=O)[C@@H]1C=C(C)C
CC1=CC(C)(C)NC1=O
CC1=C2C(=O)C3=CC(C)(C)N=C4CC(C)(C)C[C@@]2(CC(C)(C)N1)[C@]34O
CC(=O)NC(C)(C)C[C@@]1(O)C(=O)C2=C(C)NC(C)(C)C(=O)C2(C)[C@H]1O (stereo partly drawn)
CC(=O)NC(C)(C)C1C=C2CC(C)(C)NC(C)=C2C(=O)C1C (stereo not drawn)
CC1(C)CC2=NC(C)(C)C3=NC(C)(C)CC3(O)C2=N1 (stereo not drawn)
CC(=O)NC(C)(C)[C@H]1C(=O)C2=CC(C)(C)NC(C)=C2C(=O)[C@@H]1C
CC1(C)CC2=NC(C)(C)C(=O)C(C(C)(C)O)=C2N1
